These results are taken from PMC3777810 (Journal of medicinal chemistry, 2013).

Series [1] has as its system MA-10 mouse tumor Leydig cells. Description: Steroidogenesis assay: progesterone production by RIA. It counts as cell-based. The settings on record: for progesterone production: all tested concentrations (0–100 μM); for progesterone production / stimulation of progesterone production: 2 h incubation, RIA; for time of first maximum steroid production: 50 μM, 0–120 min, biphasic time response; for stimulation of progesterone production: 100 μM. A digest of the protocol:
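Cells were plated at 2.5 × 10^4 per well, left to adhere 18 h, washed with PBS, then given serum-free medium with 0–100 μM test compound from DMSO stocks (final DMSO <0.02%; controls matched). Incubation was 2 h, or 0–120 min at 50 μM (n=2). Medium progesterone was measured by RIA with anti-progesterone antisera and normalized to well protein (Bradford, BSA standard).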

The subject of series [2] is MA-10 mouse tumor Leydig cells. Description: Cellular toxicity by MTT assay. The series is classed as cell-based. The note with it: 100 μM, 2 h. A digest of the protocol:
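MA-10 mouse Leydig tumor cells were grown in DMEM/F-12 Ham with 5% fetal bovine serum and 2.5% heat-inactivated horse serum. They were exposed to test compound for 2 h, at 100 μM or over 0.1–100 μM, and toxicity was read by MTT. Single-concentration data are mean ± S.E.M. (n=3), compared by one-way ANOVA with Newman-Keuls post-test. Dose curves were fitted by nonlinear regression.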
(Formazan colour is commonly taken as a measure of viable cells.)

In series [3] the test system is mouse model of mania. The settings on record: amphetamine and chlordiazepoxide induced; cited from earlier work.
Series [4] has as its system C57BL/6 mice. As to the kind of experiment: SmartCube behavioral assay. The series is classed as in vivo, mouse. The settings on record: for SmartCube signature after chronic administration: 50 mg/kg i.p. once a day for 13 days; for SmartCube signature after a single dose: 50 mg/kg i.p., day 1, 15 min after dose. The essentials: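 Mice received test compound at 50 mg/kg i.p. once daily for 13 days, dosed 15 min before a session presenting multiple challenges, with at least 12 mice per group. Behavioral features were analyzed by computer algorithms and data mining. They were compared with a database of signatures from reference antipsychotics, anxiolytics and antidepressants.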

Series [5] deals with human GSK-3β (Homo sapiens, UniProt P49841). Description: GSK-3β inhibition, phosphorylation of primed substrate. The series is classed as biochemical.
human GSK-3β, sequence (P49841 whole entry): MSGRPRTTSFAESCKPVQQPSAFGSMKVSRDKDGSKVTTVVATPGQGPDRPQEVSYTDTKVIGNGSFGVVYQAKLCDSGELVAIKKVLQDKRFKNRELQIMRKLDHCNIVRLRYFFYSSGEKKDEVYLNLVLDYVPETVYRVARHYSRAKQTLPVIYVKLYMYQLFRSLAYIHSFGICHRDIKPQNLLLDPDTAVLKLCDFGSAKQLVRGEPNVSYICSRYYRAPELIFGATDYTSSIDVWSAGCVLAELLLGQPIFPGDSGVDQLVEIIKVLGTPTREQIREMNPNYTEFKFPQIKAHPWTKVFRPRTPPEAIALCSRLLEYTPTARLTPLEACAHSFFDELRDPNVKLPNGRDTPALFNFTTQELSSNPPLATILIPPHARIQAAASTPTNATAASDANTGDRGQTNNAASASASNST

“Also recorded” adds a separate entry of the source. Where a name gives a salt, the structure may show the parent alone.

`COCCn1cc(C2=C(c3coc4ccccc34)C(=O)NC2=O)c2cccnc21` [Compound 16, 3-(Benzofuran-3-yl)-4-(1-(2-methoxyethyl)-1H-pyrrolo[2,3-b]pyridin-3-yl)-1H-pyrrole-2,5-dione]: the progesterone production in series [1] was < 30 ng progesterone/mg protein. The “cellular toxicity (MTT)” value in series [2] is “low, but observable signs of cytotoxicity”.

In the case of `O=C1NC(=O)C(c2cn3c4c(cc(F)cc24)CN(C(=O)N2CCOCC2)CC3)=C1c1coc2ccccc12` [Compound 31, 3-(Benzofuran-3-yl)-4-(9-fluoro-2-(morpholine-4-carbonyl)-1,2,3,4-tetrahydro-[1,4]diazepino[6,7,1-hi]indol-7-yl)-1H-pyrrole-2,5-dione], the “cellular toxicity (MTT)” value in series [2] is given as “significantly more cytotoxic”.

For `COc1cc2c(C3=C(c4coc5ccccc45)C(=O)NC3=O)cn(C)c2cn1` [Compound 17, 3-(Benzofuran-3-yl)-4-(5-methoxy-1-methyl-1H-pyrrolo[2,3-c]pyridin-3-yl)-1H-pyrrole-2,5-dione], the progesterone production in series [1] is given as < 30 ng progesterone/mg protein.

Regarding `Cn1cc(C2=C(c3cnc4ccccn34)C(=O)NC2=O)c2cc(Br)ccc21` [Compound 20, 3-(5-Bromo-1-methyl-1H-indol-3-yl)-4-(imidazo[1,2-a]pyridin-3-yl)-1H-pyrrole-2,5-dione trifluoroacetate], the progesterone production in series [1] is < 30 ng progesterone/mg protein.

Turning to `O=C1NC(=O)C(c2cn3c4c(cc(F)cc24)CN(C(=O)N2CCC(N4CCCCC4)CC2)CC3)=C1c1coc2ccccc12` [Compound 30, 3-(2-([1,4’-Bipiperidine]-1’-carbonyl)-9-fluoro-1,2,3,4-tetrahydro-[1,4]diazepino[6,7,1-hi]indol-7-yl)-4-(benzofuran-3-yl)-1H-pyrrole-2,5-dione trifluoroacetate], in series [2], the “cellular toxicity (MTT)” value is on record as “significantly more cytotoxic”.

`Cn1cc(C2=C(c3coc4ccccc34)C(=O)NC2=O)c2cc(Br)ccc21` [Compound 1, 3-(benzofuran-3-yl)-4-(5-bromo-1-methyl-1H-indol-3-yl)-1H-pyrrole-2,5-dione]: in series [1], the “time of first maximum steroid production” value is listed as ≤ 15 min and the “stimulation of progesterone production” value was “bioactive in stimulating progesterone production”. For the same molecule, the “cellular toxicity (MTT)” value in series [2] is recorded as “either low or no apparent toxicity”. In series [3], the effect on hyperactivity result was “attenuates hyperactivity”. In series [4], the “SmartCube signature after chronic administration” value is on record as “predicting anxiolytic-like activity” and the “SmartCube signature after a single dose” value is recorded as “Neither compound demonstrated any classified behavioral activity”.

Turning to `Cn1cc(C2=C(c3cnc4ccccn34)C(=O)NC2=O)c2cc3c(cc21)OCO3` [Compound 19, 3-(Imidazo[1,2-a]pyridin-3-yl)-4-(5-methyl-5H-[1,3]dioxolo[4,5-f]indol-7-yl)-1H-pyrrole-2,5-dione trifluoroacetate], half-maximal inhibition in series [5] (IC50) was put at 5 nM.

For `O=C1NC(=O)C(c2cn3c4c(cc(Br)cc24)CNCC3)=C1c1coc2ccccc12` [Compound 26, 3-(Benzofuran-3-yl)-4-(9-bromo-1,2,3,4-tetrahydro-[1,4]diazepino[6,7,1-hi]indol-7-yl)-1H-pyrrole-2,5-dione trifluoroacetate], the “stimulation of progesterone production” value in series [1] was “bioactive in stimulating progesterone production”. In series [2], the “cellular toxicity (MTT)” value is “toxic to the MA-10 cells”.

On to `COCCn1cc(C2=C(c3coc4ccccc34)C(=O)NC2=O)c2ccccc21` [Compound 9, 3-(Benzofuran-3-yl)-4-(1-(2-methoxyethyl)-1H-indol-3-yl)-1H-pyrrole-2,5-dione], for which, in series [1], the “time of first maximum steroid production” value was ≤ 15 min and the “stimulation of progesterone production” value is recorded as “bioactive in stimulating progesterone production”. The “cellular toxicity (MTT)” value in series [2] is “either low or no apparent toxicity”. In addition, in series [4], the “SmartCube signature after chronic administration” value is “predicting anxiolytic-like activity” and the “SmartCube signature after a single dose” value was “Neither compound demonstrated any classified behavioral activity”.

Consider `COCCc1cccc2c(C3=C(c4coc5ccccc45)C(=O)NC3=O)cn(CCOC)c12` [Compound 23, 3-(Benzofuran-3-yl)-4-(1,7-bis(2-methoxyethyl)-1H-indol-3-yl)-1H-pyrrole-2,5-dione], for which the progesterone production in series [1] is given as < 30 ng progesterone/mg protein. Moreover, the “cellular toxicity (MTT)” value in series [2] is reported as “low, but observable signs of cytotoxicity”.

Turning to `COCCn1cc(C2=C(c3coc4ccccc34)C(=O)NC2=O)c2cc(Br)cnc21` [Compound 14, 3-(Benzofuran-3-yl)-4-(5-bromo-1-(2-methoxyethyl)-1H-pyrrolo[2,3-b]pyridin-3-yl)-1Hpyrrole-2,5-dione], the “stimulation of progesterone production” value in series [1] was “bioactive in stimulating progesterone production”. Further, in series [2], the “cellular toxicity (MTT)” value is “either low or no apparent toxicity”.

Take `COCCc1cccc2c(C3=C(c4coc5ccccc45)C(=O)NC3=O)cn(C)c12` [Compound 21, 3-(Benzofuran-3-yl)-4-(7-(2-methoxyethyl)-1-methyl-1H-indol-3-yl)-1H-pyrrole-2,5-dione]: in series [1], the “stimulation of progesterone production” value is recorded as “bioactive in stimulating progesterone production”. In addition, the “cellular toxicity (MTT)” value in series [2] is “either low or no apparent toxicity”.

Regarding `O=C1NC(=O)C(c2cn3c4c(cc(F)cc24)CNCC3)=C1c1coc2ccccc12` [Compound 25, 3-(Benzofuran-3-yl)-4-(9-fluoro-1,2,3,4-tetrahydro-[1,4]diazepino[6,7,1-hi]indol-7-yl)-1H-pyrrole-2,5-dione trifluoroacetate], the progesterone production in series [1] was < 30 ng progesterone/mg protein.

For the molecule `COCCn1cc(C2=C(c3coc4ccccc34)C(=O)NC2=O)c2cc(F)c(F)cc21` [Compound 12, 3-(Benzofuran-3-yl)-4-(5,6-difluoro-1-(2-methoxyethyl)-1H-indol-3-yl)-1H-pyrrole-2,5-dione], the “stimulation of progesterone production” value in series [1] is “bioactive in stimulating progesterone production”. In series [2], the “cellular toxicity (MTT)” value is “significantly more cytotoxic; also recorded: toxic to the MA-10 cells”.

On to `Cn1cc(C2=C(c3coc4ccccc34)C(=O)NC2=O)c2cc(Br)cnc21` [Compound 13, 3-(Benzofuran-3-yl)-4-(5-bromo-1-methyl-1H-pyrrolo[2,3-b]pyridin-3-yl)-1H-pyrrole-2,5-dione], for which the “stimulation of progesterone production” value in series [1] is reported as “bioactive in stimulating progesterone production”. The IC50 (in general, the concentration needed to halve the response being measured) in series [5] worked out at 5 nM. Moreover, the “cellular toxicity (MTT)” value in series [2] is on record as “either low or no apparent toxicity”.
